High-throughput results: PubChem BioAssay, The Scripps Research Institute Molecular Screening Center
Hits are enriched below; roughly 1.9% of the tested compounds scored in any of these assays.
M5 antag – human M5 muscarinic receptor antagonists, primary screen, CHO cells, Fluo-8 calcium fluorescence. Muscarinic acetylcholine receptor M5 (Homo sapiens), P08912. CHO-hM5 cells, ACh EC80. inhibition, % at 3 µM. 0.59% of 360,000 active. AID 624040, 2012;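 active means inhibition above a per-plate cutoff, the mean of that plate's test compounds plus 3 SD, cut at about 27% in these data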
M4 PAM – human M4 muscarinic receptor positive allosteric modulators, primary screen, CHO-K1 cells, Fluo-8 calcium fluorescence; CHO-K1 hM4/Gqi5, ACh EC20; 0% = ACh EC20, 100% = maximal ACh; activation, % at 3 µM; 0.4% of 360,000 active; AID 624126, 2012;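 active means activation above its plate's cutoff, the mean activation of sample wells plus 3 SD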
Target sequence (P08173 whole entry, looked up): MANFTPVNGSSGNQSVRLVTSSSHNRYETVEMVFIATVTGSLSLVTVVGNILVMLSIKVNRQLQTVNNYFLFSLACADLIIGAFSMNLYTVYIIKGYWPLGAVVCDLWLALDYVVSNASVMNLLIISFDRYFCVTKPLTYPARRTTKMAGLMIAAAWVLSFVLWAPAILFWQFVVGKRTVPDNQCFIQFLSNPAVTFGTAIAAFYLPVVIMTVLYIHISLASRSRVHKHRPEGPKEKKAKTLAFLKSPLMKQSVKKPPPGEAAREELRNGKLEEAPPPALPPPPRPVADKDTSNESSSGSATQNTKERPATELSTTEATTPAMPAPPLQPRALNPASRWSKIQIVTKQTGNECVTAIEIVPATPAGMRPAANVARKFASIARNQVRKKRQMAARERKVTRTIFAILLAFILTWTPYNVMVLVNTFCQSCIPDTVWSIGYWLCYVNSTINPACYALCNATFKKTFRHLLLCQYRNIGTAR
M4 ag – human M4 muscarinic receptor agonists, primary screen, CHO-K1 cells, Fluo-8 calcium fluorescence. activation, % at 3 µM. 0.14% of 360,000 active. CHO-K1 hM4/Gqi5; vehicle 0%, full acetylcholine response 100%. AID 624127, 2012. Muscarinic acetylcholine receptor M4 (Homo sapiens), P08173;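 active means activation above the run mean over all test wells plus 3 SD, cut at about 32% in these data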;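 further: peak over basal fluorescence ratio per well then scaled between controls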
M5 PAM – human M5 muscarinic receptor positive allosteric modulators, primary screen, CHO-K1 cells, Fluo-8 calcium fluorescence; CHO-K1 hM5, ACh EC20 PAM; 0% = ACh EC20, 100% = ACh EC100; activation, % at 3 µM; 0.3% of 360,000 active;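 active means activation above the run cutoff, the mean activation of all test compounds plus 3 SD, cut at about 18% in these data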
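system = human M5 receptor in CHO-K1 cells | compound = one concentration, 3 µM final (nominal) | schedule = Post-acetylcholine fluorescence recording 140 s | signal = Fluo-8 calcium dye fluorescence, kinetic read | benchmarks = low control EC20 acetylcholine (0%), high control EC100 acetylcholine (100%) | repeats = singlicate, one well per test compound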
M5 ag – human M5 muscarinic receptor agonists, primary screen, CHO-K1 cells, Fluo-8 calcium fluorescence. activation, % at 3 µM. Muscarinic acetylcholine receptor M5 (Homo sapiens), P08912. 0.19% of 360,000 active. CHO-K1 hM5 cells; 0% DMSO wells, 100% maximal acetylcholine response. AID 624037, 2012;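 active means activation above the run's mean over test compounds plus 3 SD, cut at about 23% in these data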;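 further: signal is peak over basal fluorescence ratio across the kinetic read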
CHRM4 antagonist – human M4 muscarinic receptor antagonists, primary screen, CHO cells, Fluo-8 calcium fluorescence; AID 624125, 2012; Muscarinic acetylcholine receptor M4 (Homo sapiens), P08173; inhibition, % at 3 µM; CHO-hM4 cells, ACh EC80; 0.73% of 360,000 active;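 active means inhibition above its plate's cutoff, the mean inhibition of sample wells plus 3 SD, cut at about 27% in these data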
Of the large screens only hits and unclear results are named; the others gave an inactive call.

O=C(OCCN1CCOCC1)c1ccc(Cl)cc1Cl	M4 PAM 14.6
O=C(CSc1nnc(COc2cccc3cccnc23)o1)N1CCc2ccccc21	M5 antag 28
CCCNC(=O)c1ccccc1NS(=O)(=O)c1ccc(OC)c(OC)c1	none
COc1ccc(N2CCN(S(=O)(=O)c3ccc(OC)cc3)CC2)cc1	none
O=c1[nH]c(C2CCN(S(=O)(=O)c3ccccc3)CC2)nc2c1nnn2Cc1cccc(Cl)c1	CHRM4 antagonist 83
Cc1c(C(=O)N2CCCC(C)(C(=O)NS(=O)(=O)C3CC3)C2)oc2ccccc12 (stereo unspecified)	none
CC(=O)OC(C[N+]1(C)CCCCCC1)c1ccccc1 (stereo unspecified)	M5 antag 27.8, CHRM4 antagonist 37.2
CC1=CC(=O)C(C(C)C)=C/C1=N/OS(=O)(=O)c1ccccc1	M5 antag 50.6, CHRM4 antagonist 78.9
Cn1cccc1C(=O)NNC(=O)COc1ccccc1Cl	none
CN1CC(=O)N(CC(=O)Nc2ccc(F)cc2)c2ccccc2C1=O	M5 PAM 40.2
COc1ccc(CC(=O)OCN2C(=O)c3ccccc3C2=O)cc1	none
CCNC(=O)N(C)c1c(CC)nc2ccc(C(=O)Nc3cccc(OCC(=O)N(C)C)c3)cn12	none
CN1CCN(C(c2cccc(Cl)c2)c2ccccc2Cl)CC1 (stereo unspecified)	M5 antag 87.3, CHRM4 antagonist 63.8
COc1cccc2c1C(=O)c1c(O)c3c(c(O)c1C2=O)CC(O)(C(=O)CO)CC3OC1CC(N(C)C)C(O)C(C)O1 (stereo unspecified)	M5 antag 35.0, M5 ag 55.5
COc1ccccc1/C=C1\SC(=S)N(C(C(=O)O)c2ccccc2)C1=O (stereo unspecified)	none
COCCNC(=O)CN(C(=O)c1ccc(N2CCCC2)nc1)c1ccc(F)c(Cl)c1	M5 PAM 22
O=C(c1[nH]c(C(F)(F)F)nc1-c1ccccc1)N1CCN(c2c(Cl)cncc2Cl)CC1	M4 ag 46, M5 ag 36
CN1CCN(NC(=O)C2CC2)CC1	CHRM4 antagonist 32.5
COc1ccc(Cl)cc1N(CC(=O)NC(C)(C)C)S(=O)(=O)c1ccc(C)c([N+](=O)[O-])c1	M4 PAM 22
O=C(c1cccc(Cl)c1)C1CCCN(C(=O)c2ccc3c(c2)OCO3)C1 (stereo unspecified)	none
Cn1c(CCN2CCN(c3ccccn3)CC2)nc2cc(NS(=O)(=O)c3ccc(Cl)cc3)ccc21	M5 antag 27
COc1ccc(C(=O)c2coc3ccc(OC(C)=O)cc23)cc1	M5 antag 29.2
O=C(NCCCN1CCOCC1)c1ccc2c(c1)N(Cc1c(F)cccc1Cl)C(=O)CS2	CHRM4 antagonist 58
CCCN(CCC)Cc1cc(=O)oc2cc(C)c(Cl)cc12	none
C=CCNC(=O)CSc1nnc(-c2ccccn2)n1Cc1ccccc1	M5 PAM 22.1
COc1ccccc1-c1nnc(Nc2nc3c(OC)cccc3s2)o1	CHRM4 antagonist 35
CCOC(=O)c1ccc(N2C(=O)c3cccc4c(C(=O)O)ccc(c34)C2=O)cc1	none
O=C(Nc1cnc2ccccc2c1)N1CCOCC1	M4 PAM 19.6
CCCCS(=O)(=O)c1sc2nc(C)cc(C)c2c1N	M5 PAM 21
CC1=C(C(=O)OC2CCCCCC2)C(c2ccc(C)o2)C2=C(CCCC2=O)N1 (stereo unspecified)	none
NCCCCCc1nnc(SCc2ccc(Cl)cc2Cl)o1	M5 antag 43, CHRM4 antagonist 50
O=C(Nc1ccc(Cl)cc1)Nc1nnc(CSc2ccc(Cl)cc2)s1	none
Cc1csc2ncnc(N3CCN(S(=O)(=O)c4cccc(C(F)(F)F)c4)CC3)c12	M5 antag 44
COc1ccc(Cl)cc1NC(=O)CN(C)C(=O)CCc1nc2ccccc2c(=O)[nH]1	none
Clc1ccc(-c2nnc(CSc3nnc(-c4cccs4)n3Cc3ccccc3)o2)cc1	M5 antag 28.6, CHRM4 antagonist 30.0
COc1cccc(NC(=O)CN(C)C(=O)Cn2cnc3ccccc3c2=O)c1	M5 antag 100
O=C(Nc1ccccc1)Nc1ccccc1NS(=O)(=O)c1cccs1	none
CC(=O)c1c(C)nc2ccc(Br)cc2c1-c1ccccc1	none
O=[N+]([O-])c1cc([N+](=O)[O-])c2cc(-c3cccnc3)[nH]c2c1	none
COC(=O)CC1C(=O)NCCN1C(=S)NC(=O)c1sc2ccccc2c1Cl (stereo unspecified)	none
CN(C(=O)Cn1nc(C(=O)O)c2ccccc2c1=O)C1(C#N)CCCCC1	M4 PAM 23.3
Cc1csc(=O)n1CC(=O)OCc1nnc(-c2ccc([N+](=O)[O-])cc2)o1	M4 PAM 23
CC(C)COC(=O)N(C)C[C@H]1OCc2cn(nn2)CCCC(=O)N([C@H](C)CO)C[C@@H]1C	none
CCNC(=S)NNC(=O)c1csc2c1CCCC2	M4 PAM 20
COc1ccc2nc(SCC(=O)Nc3ccc(S(=O)(=O)Nc4nccc(C)n4)cc3)[nH]c2c1	CHRM4 antagonist 35
NC(N)=NS(=O)(=O)c1ccc(NC(=S)NC(=O)Cc2ccc(Cl)cc2)cc1	none
CC(=O)Nc1ccc(-n2c(=O)c3ccccc3c3ccccc3c2=O)cc1	none
Cc1cccc2sc(N(CCCN(C)C)C(=O)c3nc4ccccc4s3)nc12	none
CCCCCCC(=O)NNC(=O)CC(=O)Nc1ccccc1C(=O)O	M4 PAM 46
CCC(=O)c1ccccc1OCCCN1CCC(Cc2ccccc2)CC1	CHRM4 antagonist 42
CCOc1ccc(NC(=O)CN(C)C(=O)c2cc(S(=O)(=O)N(C)C)ccc2N2CCCC2)cc1OCC	none
CCC(OC(=O)c1nsc(Cl)c1Cl)C(=O)NCC1CCCO1 (stereo unspecified)	none
Clc1ccccc1OCc1nnc(-c2ccccc2Br)o1	none
Cc1ccc(C(c2sc3nc(C)nn3c2O)N2CCN(CCO)CC2)cc1 (stereo unspecified)	none
O=C(O)C1CCN(C(=O)c2cccc3ccccc23)CC1	M4 PAM 17.7
CC(=O)OCC1OC(n2cc(F)c(=O)[nH]c2=O)C(OC(C)=O)C1OC(C)=O (stereo unspecified)	none
